According to ChEMBL document CHEMBL1127457, “Nonpeptide renin inhibitors with good intraduodenal bioavailability and efficacy in dog” (J Med Chem, 1994):

How the values were obtained:
Renin [1] = biological target: T1, Renin (Rattus norvegicus, UniProt P08424); assay: (§1) Tested in vitro for its ability to inhibit the rat plasma renin; type: cell-free
T1 sequence (P08424 whole entry): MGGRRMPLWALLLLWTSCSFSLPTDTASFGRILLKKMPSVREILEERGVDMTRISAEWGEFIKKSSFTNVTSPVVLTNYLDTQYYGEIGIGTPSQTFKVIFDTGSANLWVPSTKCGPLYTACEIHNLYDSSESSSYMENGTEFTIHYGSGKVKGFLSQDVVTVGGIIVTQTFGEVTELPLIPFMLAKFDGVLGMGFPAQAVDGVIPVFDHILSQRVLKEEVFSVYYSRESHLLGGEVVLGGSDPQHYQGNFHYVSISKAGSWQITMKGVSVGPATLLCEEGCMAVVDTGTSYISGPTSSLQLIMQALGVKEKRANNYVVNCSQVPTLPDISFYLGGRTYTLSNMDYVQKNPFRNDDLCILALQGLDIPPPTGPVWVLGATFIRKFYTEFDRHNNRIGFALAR
Procedure, shortened: (§2)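 IC50 against renin in plasma from the named species (dog, ferret, human, rat); single determination in most cases.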

Renin (Canis familiaris) = assay: Tested in vitro for its ability to inhibit the dog plasma renin
[2] = biological target: Renin (Mustela putorius furo); assay: Tested in vitro for its ability to inhibit the ferret plasma renin
[3] = Average area under curve for the compound at 10 mg/kg dose after intraduodenal administration to rat; conditions: in vivo
[4] = Average area under curve for the compound at 1 mg/kg dose after intravenous administration to rat; conditions: in vivo
[5] = Oral bioavailability in rat; conditions: in vivo; for bioavailability: intraduodenal, 10 mg/kg
[6] = Average peak plasma concentration of compound after 10 mg/kg intraduodenal administration to rat
[7] = Average peak plasma concentration of compound after 1 mg/kg intravenous administration to rat
[8] = Partition coefficient (logD6.5); conditions: octanol/water, pH 6.5
[9] = Partition coefficient (logD7.4); conditions: octanol/water, pH 7.4
Renin [10] = biological target: T2, Renin (Homo sapiens, UniProt P00797); assay: Tested in vitro for its ability to inhibit the human plasma renin; type: cell-free; procedure, shortened: as §2
T2 sequence (P00797 whole entry): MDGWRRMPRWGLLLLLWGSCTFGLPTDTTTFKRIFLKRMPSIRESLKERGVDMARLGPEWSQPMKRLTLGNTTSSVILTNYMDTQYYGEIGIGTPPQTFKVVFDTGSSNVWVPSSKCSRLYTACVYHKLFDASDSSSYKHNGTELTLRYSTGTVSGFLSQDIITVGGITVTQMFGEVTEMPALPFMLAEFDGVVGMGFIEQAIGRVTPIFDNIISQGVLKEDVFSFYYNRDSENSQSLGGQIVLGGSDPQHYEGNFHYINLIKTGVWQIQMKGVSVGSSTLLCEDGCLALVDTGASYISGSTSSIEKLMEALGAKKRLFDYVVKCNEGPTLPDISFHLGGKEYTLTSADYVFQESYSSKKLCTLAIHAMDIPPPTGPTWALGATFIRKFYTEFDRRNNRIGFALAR

[11] = Average area under curve for compound at 1 mg/kg dose intravenous administration to Ferret; conditions: in vivo
[12] = Average area under curve at 10 mg/kg dose after intraduodenal administration to Ferret; conditions: in vivo
[13] = Average area under curve at 10 mg/kg intraduodenal administration to salt depleted dog; conditions: in vivo
[14] = Average area under curve at 1 mg/kg intravenous administration to salt depleted dog; conditions: in vivo
[15] = Oral bioavailability in dog (salt depleted); conditions: in vivo
Canis familiaris [16] = assay: Mean arterial pressure response following 10 mg/kg intraduodenal administration to salt depleted dog; conditions: in vivo, other
Canis familiaris [17] = assay: Mean arterial pressure response following 1 mg/kg intravenous administration to salt depleted dog; conditions: in vivo
[18] = Oral bioavailability in ferret; conditions: in vivo
[19] = Average peak plasma concentration of compound after 10 mg/kg intraduodenal administration to Ferret
[20] = Average peak plasma concentration of compound after 1 mg/kg intravenous administration in salt depleted dog; conditions: in vivo
[21] = Average peak plasma concentration of compound after 1 mg/kg intravenous administration to Ferret
[22] = Average peak plasma concentration of compound at 10 mg/kg intraduodenal administration in salt depleted dog; conditions: in vivo
Homo sapiens = species: Homo sapiens; conditions: Liver, Microsome
Renin [23] = biological target: T1, Renin; assay: as §1; type: functional, cell-free; procedure, shortened: as §2

Structure (SMILES) | IC50 (Renin (Canis familiaris)) [nM] | IC50 [2] [nM] | AUC [3] [ng·h/mL] | AUC [4] [ng·h/mL] | bioavailability [5] [%] | Cmax ([6]; plasma) [ng/mL] | Cmax ([7]; plasma) [ng/mL] | logD [8] | logD [9] | IC50 (Renin [10]) [nM] | AUC [11] [ng·h/mL] | AUC [12] [ng·h/mL] | bioavailability [18] [%] | Rate (nM min-1 (nM of cytochrome P450)-1) (Homo sapiens) | Cmax ([19]; plasma) [ng/mL] | Cmax ([21]; plasma) [ng/mL] | further results
CCCC[C@H](N[C@@H](Cc1ccccc1)C(=O)N1CCC(OCOC)CC1)C(=O)N[C@@H](CC1CCCCC1)[C@@H](O)C[C@H](C(=O)NCCCn1ccnc1)C(C)C | 24 | 330 | – | – | – | – | – | – | – | – | – | – | – | – | – | – | IC50 (Renin [1]): 7300 nM
CCCC[C@H](N[C@@H](Cc1ccccc1)C(=O)N1CCC(OCOC)CC1)C(=O)N[C@@H](CC1CCCCC1)[C@@H](O)C[C@H](C(=O)NCCC1CCCCC1)C(C)C | – | – | 37 | 82 | 4 | 30 | 140 | > 5 | > 5 | 40 | – | – | – | – | – | – | –
CCCC[C@H](N[C@@H](Cc1ccccc1)C(=O)N1CCC(OCOC)CC1)C(=O)N[C@@H](CC1CCCCC1)[C@@H](O)C[C@H](C(=O)NCCCN1CCOCC1)C(C)C | – | – | 235 | 66.7 | 36.3 | – | – | 3.9 | – | – | 902 | 6800 | 75 | 4.14 | – | – | AUC [13]: 4000 ng·h/mL; AUC [14]: 693 ng·h/mL; bioavailability [15]: 57%; Arterial pressure (Canis familiaris [16]): 10803 % mmHg min; Arterial pressure (Canis familiaris [17]): 8356 % mmHg min; Cmax ([19]; in vivo): 4620 ng/mL; Cmax ([6]; in vivo): 190 ng/mL; Cmax [20]: 4700 ng/mL; Cmax ([21]; in vivo): 1550 ng/mL; Cmax [22]: 1260 ng/mL
CCCC[C@H](N[C@@H](Cc1ccccc1)C(=O)N1CCC(OCOC)CC1)C(=O)N[C@@H](CC1CCCCC1)[C@@H](O)C[C@H](C(=O)NCc1ccccc1)C(C)C | – | – | 1100 | 1540 | 7 | – | – | > 5 | > 5 | 14 | – | – | – | – | – | – | Cmax ([6]; in vivo): 930 ng/mL; Cmax ([7]; in vivo): 1660 ng/mL
CCCC[C@H](N[C@@H](Cc1ccccc1)C(=O)N1CCC(OCOC)CC1)C(=O)N[C@@H](CC1CCCCC1)[C@@H](O)C[C@H](C(=O)NCCN1CCCCC1)C(C)C | – | – | 570 | 352 | 15 | 360 | 1000 | > 5 | > 5 | 14 | 1680 | 5680 | 33 | 4.52 | 3730 | 3600 | –
CCCC[C@H](N[C@@H](Cc1ccccc1)C(=O)N1CCC(OCOC)CC1)C(=O)N[C@@H](CC1CCCCC1)[C@@H](O)C[C@H](C(=O)NCc1ccccn1)C(C)C | 75 | 1000 | 6870 | 3130 | 21 | 4570 | 6250 | > 5 | > 5 | 12 | 3030 | 14100 | 46 | 3.52 | 9120 | 10000 | IC50 (Renin [23]): > 10000 nM
CCCC[C@H](N[C@@H](Cc1ccccc1)C(=O)N1CCC(OCOC)CC1)C(=O)N[C@@H](CC1CCCCC1)[C@@H](O)C[C@H](C(=O)NCCc1ccccn1)C(C)C | 33 | 510 | – | – | – | – | – | – | – | 9.4 | – | – | – | – | – | – | IC50 (Renin [1]): 7000 nM
CCCC[C@H](N[C@@H](Cc1ccccc1)C(=O)N1CCC(OCOC)CC1)C(=O)N[C@@H](CC1CCCCC1)[C@@H](O)C[C@H](C(=O)NCc1cccnc1)C(C)C | – | – | 3670 | 228 | – | – | – | > 5 | > 5 | – | 827 | > 8170 | > 98 | 2.27 | – | – | F ([5]; po): 160%; Cmax ([19]; in vivo): > 4920 ng/mL; Cmax ([6]; in vivo): 2320 ng/mL; Cmax ([21]; in vivo): 3480 ng/mL; Cmax ([7]; in vivo): 560 ng/mL
CCCC[C@H](N[C@@H](Cc1ccccc1)C(=O)N1CCC(OCOC)CC1)C(=O)N[C@@H](CC1CCCCC1)[C@@H](O)C[C@H](C(=O)NCc1ccncc1)C(C)C | 59 | 940 | 760 | 653 | 11 | 460 | 2480 | > 5 | > 5 | 7.8 | – | – | – | 0.78 | – | – | IC50 (Renin [1]): 10000 nM
CCCC[C@H](N[C@@H](Cc1ccccc1)C(=O)N1CCC(OCOC)CC1)C(=O)N[C@@H](CC1CCCCC1)[C@@H](O)C[C@H](C(=O)NCCN1CCCC1)C(C)C | – | – | > 850 | 340 | > 25 | > 480 | 1310 | > 5 | > 5 | 13 | 2750 | 8220 | 29 | – | 5500 | 3900 | –
CCCC[C@H](O[C@@H](Cc1ccccc1)C(=O)N1CCC(OCOC)CC1)C(=O)N[C@@H](CC1CCCCC1)[C@@H](O)C[C@H](C(=O)NCCCN1CCOCC1)C(C)C | – | – | – | – | – | – | – | 3.3 | – | – | – | – | – | 4.26 | – | – | –
CCCC[C@H](N[C@@H](Cc1ccccc1)C(=O)N1CCC(OCOC)CC1)C(=O)N[C@@H](CC1CCCCC1)[C@@H](O)C[C@H](C(=O)NCCNc1noc(N)n1)C(C)C | – | – | – | – | – | – | – | 4.07 | 4.11 | 3.8 | 71.3 | 54.8 | 7 | – | 110 | 320 | –
CCCC[C@H](N[C@@H](Cc1ccccc1)C(=O)N1CCC(OCOC)CC1)C(=O)N[C@@H](CC1CCCCC1)[C@@H](O)C[C@H](C(=O)NCCNc1n[nH]c(N)n1)C(C)C | – | – | 94.8 | 318 | 2 | 190 | 810 | 4.1 | 4.2 | 6.1 | – | – | – | – | – | – | –
